NPY Y1 blocker: antagonists of human neuropeptide Y receptor Y1; HEK293-CNG Y1 cells, membrane potential fluorescence; NPY at EC95, then isoproterenol; AID 1040; 1% of 200,000 active; inhibition, % at 3.6 µM; P25929;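 active means inhibition above the campaign mean inhibition of all tested compounds plus 3 SD, cut at about 20% in these data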
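Material: HEK293 cells co-expressing NPY Y1 receptor and cyclic-nucleotide gated channel. Timing: compound incubation 1 h at room temperature, readout 45 min post-stimulation. Signal: fluorescence, membrane potential probe.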
WT yeast gro inh: growth inhibition of WT yeast, mitochondrial fusion screen; mitochondrial fusion phenotypic screen, WT strain; inhibition, % at 10 µM; 2.1% of 190,000 active; AID 1362; in the data active means inhibition above about 58%; tested in S. cerevisiae
NPY-Y2 antag: NPY-Y2 (human) receptor antagonism; 0.99% of 140,000 active; NPY-Y2 expressing cells, antagonist mode; inhibition, % at 2.7 µM; AID 793; in the data active means inhibition above about 17%
Target sequence (P49146 whole entry, looked up): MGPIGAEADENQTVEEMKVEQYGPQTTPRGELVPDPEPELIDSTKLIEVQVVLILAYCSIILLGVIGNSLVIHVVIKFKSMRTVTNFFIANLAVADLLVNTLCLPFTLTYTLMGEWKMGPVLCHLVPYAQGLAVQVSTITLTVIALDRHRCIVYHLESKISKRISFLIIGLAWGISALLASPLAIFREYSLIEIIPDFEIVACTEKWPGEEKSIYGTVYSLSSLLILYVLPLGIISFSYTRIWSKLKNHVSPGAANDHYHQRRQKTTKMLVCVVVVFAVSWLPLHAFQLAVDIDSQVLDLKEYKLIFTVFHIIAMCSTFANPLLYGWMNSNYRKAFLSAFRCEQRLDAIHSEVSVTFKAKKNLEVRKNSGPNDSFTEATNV
NPY1 pot ag: human NPY-Y1 potentiation or agonism, primary screen. P25929. NPY-Y1 expressing cells, potentiator/agonist activation. activation, % at 3.6 µM. 0.37% of 220,000 active; in the data active means activation above about 33%, passing the limit was not always enough;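 further: cells stimulated with NPY at EC10 then isoproterenol at EC100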
NPY2 pot ag: human NPY-Y2 potentiation or agonism, primary screen | 0.45% of 220,000 active | activation, % at 3.6 µM | cells expressing NPY-Y2, potentiator/agonist read-out | P49146; in the data active means activation above about 27%;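 further: cells stimulated with NPY near EC25 plus isoproterenol at EC100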
RAM inhibit: inhibitors of the yeast RAM network; inhibition, % at 50 µM; 1.8% of 190,000 active; S. cerevisiae dse1pr::URA3 reporter, 5-FOA growth OD615, 2 d; analog-sensitive cbk1-as2 kinase mutant strain;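 active means inhibition above a set limit, 3 SD over mean compound inhibition, cut at about 8.4% in these data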;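 further: inhibition rescues growth on 5-FOA so higher OD means more RAM inhibition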
Of the large screens only hits and unclear results are named; the others gave an inactive call. A selection: hits, their analogues and other compounds. The true share with any hit is near 4.9%.

O=C1CCC(C(=O)N(Cc2ccco2)C2(C(=O)NC3CCCC3)CCCCC2)N1 (configuration not stated)	NPY Y1 blocker 21.7, NPY-Y2 antag 23.2
COc1ccccc1C(=O)NC(=S)/C=C1/N(C)c2ccccc2C1(C)C	WT yeast gro inh 78
CCN(CC)c1ccc(/C=C(\C#N)c2ccccn2)cc1	WT yeast gro inh 68
NNC(=O)CNC(c1ccccc1)c1cc(Br)ccc1NC(=O)c1ccc(Br)cc1 (configuration not stated)	none
Cc1cc(N/N=C/c2ccccc2Cl)nc(NCc2ccccc2)n1	NPY Y1 blocker 24.7, NPY-Y2 antag 18.6
Nc1[nH]n2c(=O)cc(-c3ccccc3)nc2c1N=Nc1ccc2c(c1)OCO2	RAM inhibit 10 (no result: NPY-Y2 antag)
CC1CCN(C(=O)c2ccc(CNc3c(N4CCCC4)c(=O)c3=O)cc2)CC1	none (no result: NPY Y1 blocker, WT yeast gro inh, NPY-Y2 antag, RAM inhibit)
CC1(C)CC(CCN(Cc2ccccc2)C(=O)c2ccco2)(c2ccccc2)CCO1 (configuration not stated)	WT yeast gro inh 63
COc1cccc(-c2cc(C(F)(F)F)nc(-n3cc(Cl)cn3)n2)c1	none
Brc1ccc(C2=CC(c3cccs3)n3ncnc3N2)cc1 (configuration not stated)	WT yeast gro inh 68
COc1ccc(N)c2c1OCCC2=O	none
OCCN1CCN(c2ncnc3c2c(-c2ccccc2)cn3-c2ccc(F)cc2)CC1	none (no result: NPY-Y2 antag)
CC(/C=C/c1ccco1)=N\NC(=O)c1cccc(Cl)c1	none
CCOC(=O)c1ccc(N/C=C\C(=O)c2cccc(OC)c2)cc1	RAM inhibit 10
O=c1c2c(nc(NCCO)n1CC1CCCCC1)-c1ccccc1CC21CCCC1	WT yeast gro inh 69
Oc1ccc(/C=N/Nc2cc(N3CCCC3)nc(N3CCCC3)n2)cc1	WT yeast gro inh 63.1
S=C(c1cn(CCOc2ccccc2)c2ccccc12)N1CCCC1	WT yeast gro inh 70
Cc1ccc(NC(=O)/C(C#N)=C/c2ccsc2)c(C)c1	none
CC(C)OCC(O)CN1CCN(CC(O)COc2ccc3c(c2)OCO3)CC1 (configuration not stated)	none
COc1ccc(NS(=O)(=O)c2ccc3oc(Nc4ccc5c(c4)OCCO5)nc3c2)cc1	WT yeast gro inh 73.2
CC1CCC(C(C)C)C(OCC(O)CN2CCN(Cc3ccccc3)CC2)C1 (configuration not stated)	none
C=CCc1cccc(CNc2nc3ccccc3n2C(C)C)c1O	WT yeast gro inh 70
COc1ccc(NC(=S)NC(C)c2ccncc2)cc1OC (configuration not stated)	none (no result: NPY-Y2 antag)
Cn1c(NC(=O)c2ccc(C(C)(C)C)cc2)cc(=O)n(C)c1=O	none
CCOc1ccc(NC(=S)NC(C)CCc2ccccc2)cc1 (configuration not stated)	WT yeast gro inh 61 (no result: NPY-Y2 antag)
O=C(Cn1cnc2ccccc2c1=O)NC1CCCc2ccccc21 (configuration not stated)	none
O=C(Nc1cccc(S(=O)(=O)NC2=NCCC2)c1)c1cc(-c2ccccn2)nc2ccccc12	none (no result: NPY Y1 blocker, WT yeast gro inh, NPY-Y2 antag, RAM inhibit)
CCC(C)c1ccc(NC(=S)Nc2ccc(OC)cc2C)cc1 (configuration not stated)	WT yeast gro inh 75
NS(=O)(=O)c1ccc(N2N=C(c3ccccc3)CC2c2cccc(F)c2)cc1 (configuration not stated)	WT yeast gro inh 85
Cc1nc(SCc2ccccc2)nc2c1CCC2	none (no result: NPY-Y2 antag)
O=C1c2ccccc2C(=O)N1CCCCN(C(=O)c1ccc([N+](=O)[O-])cc1)c1ccc(Cl)cc1	NPY1 pot ag 67, NPY2 pot ag 95
COc1cccc(C2=CC(c3ccccc3)n3nnnc3N2)c1 (configuration not stated)	WT yeast gro inh 68
CCC(C)(C(=O)NC1CCCCC1)N(Cc1cccs1)C(=O)CC1NC(=O)NC1=O (configuration not stated)	none
Clc1ccc(-c2n[nH]c3c2CCC3)c(Cl)c1	WT yeast gro inh 68.3
Cc1ccc(Sc2c(C)nn(C(=O)CNS(=O)(=O)c3ccc(F)cc3)c2C)cc1	none
O=[N+]([O-])c1cc(C(F)(F)F)cc([N+](=O)[O-])c1NCCCNc1ccc([N+](=O)[O-])c2cccnc12	RAM inhibit 9.0
O=C(CSCc1n[nH]c(=O)[nH]1)NCCOc1cccc(Oc2ccccc2)c1	none
C=CCn1c(C(c2ccccc2)c2ccccc2)n[nH]c1=S	none
S=C(Nc1ccccc1)N(Cc1ccccc1)Cc1ccncc1	none (no result: NPY-Y2 antag)
O=C(Cc1cccs1)N(Cc1ccco1)C1(C(=O)NC2CCCCC2)CCCCC1	NPY Y1 blocker 49.7, NPY-Y2 antag 29.6
CCn1c(C(=O)N2CCc3ccccc3C2)cc2oc3ccccc3c21	WT yeast gro inh 78
Cc1ccc(-c2[nH]c3ccccc3c2C(C[N+](=O)[O-])c2ccco2)cc1 (configuration not stated)	WT yeast gro inh 69
Cc1cc(C)n(/N=C/c2cc(Cl)cc(Cl)c2O)c(=O)c1	none (no result: NPY-Y2 antag)
C/C(=N/NS(=O)(=O)c1ccc(Br)cc1)c1ccc(NC(=O)c2ccc(C)o2)cc1	none
O=C(NCc1ccc2c(c1)OCO2)c1ccc(-c2ccc(Cl)cc2)o1	WT yeast gro inh 69
Cc1ccc(C(=O)c2oc3ccccc3c2N)cc1	none
COC(=O)c1ccc(Oc2ccc(C(C)(C)C)cc2)c([N+](=O)[O-])c1	RAM inhibit 8.4 (no result: WT yeast gro inh)
OC(CC1CC12c1ccccc1-c1ncccc12)(c1ccccc1)c1ccccc1 (configuration not stated)	WT yeast gro inh 74
Cc1ccc(-c2c[n+]3c(n2-c2ccccc2)SCC3)cc1	none (no result: NPY Y1 blocker, WT yeast gro inh, NPY-Y2 antag, RAM inhibit)
O=C(O)c1ccc(Oc2cccc([N+](=O)[O-])c2)cc1C(=O)O	none
CCOC(=O)C1=C(Nc2ccccc2)CC(C)(O)C(C(=O)OCC)C1c1ccc(Cl)cc1 (configuration not stated)	WT yeast gro inh 71.0
O=C(c1cc2ccccc2c(=O)o1)N1CCc2ccccc2C1	none
Cc1cc(C)c(OCC(O)CNC(C)(C)C)c(C)c1 (configuration not stated)	NPY1 pot ag 84, NPY2 pot ag 87 (no result: NPY-Y2 antag)
O=C(Nc1ccccc1)C1=C[C@@H](c2ccc(Br)cc2)C[C@@H](OCc2ccc(CO)cc2)O1	RAM inhibit 9.4 (no result: NPY-Y2 antag)
CC1CCCCC1NC(=O)CCCCCn1c(=S)[nH]c2ccccc2c1=O (configuration not stated)	none (no result: NPY-Y2 antag)
Cc1cccc(N=C2NC(=O)/C(=C/C=C/c3ccco3)S2)c1	none
CCOC(=O)c1sc(/N=C/c2c(O)ccc3ccccc23)cc1C	RAM inhibit 9.0
NS(=O)(=O)c1ccc(N2N=C(c3ccc(Br)cc3)CC2c2ccc(F)cc2)cc1 (configuration not stated)	WT yeast gro inh 92
CC(C)(C)NC(=O)C(=O)NCc1ccccn1	none (no result: NPY-Y2 antag)
Cc1cccc(-n2c(=O)c3c(n4cnnc24)-c2ccccc2CC32CCCCC2)c1	WT yeast gro inh 74
CCOC(=O)C1(CCOc2ccccc2)CCN(Cc2ccc3c(c2)OCCO3)CC1	NPY Y1 blocker 21 (no result: NPY-Y2 antag)
CCC(C)c1ccc(NC(=S)Nc2ccc(OC)c(OC)c2)cc1 (configuration not stated)	WT yeast gro inh 72
